Source: ChEMBL document CHEMBL1143440, “Tetrakis-azaaromatic quaternary ammonium salts: novel subtype-selective antagonists at neuronal nicotinic receptors that mediate nicotine-evoked dopamine release” (Bioorg Med Chem Lett, 2008)

Columns and labels:
[1] = species on record: Rattus norvegicus; experiment: Inhibition of nAChR-mediated nicotine-evoked [3H]DA release in superfused rat striatal slices at 100 nM
Method in brief: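 Rat striatal slices, preloaded with [3H]DA, superfused 36 min with or without 100 nM analogue, then 36 min more with 10 μM S(-)-nicotine added. Inhibition expressed as percent of the nicotine-evoked [3H]DA overflow without analogue. At least three independent experiments, each in duplicate.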

[2] = target: Neuronal acetylcholine receptor subunit alpha-7 (Rattus norvegicus) (UniProt Q05941); experiment: Displacement of [3H]methyllycaconitine from alpha7 nAChR in rat brain membrane at 100 nM; assay type: cell membranes
Sequence of Neuronal acetylcholine receptor subunit alpha-7 (Rattus norvegicus) (Q05941 whole entry): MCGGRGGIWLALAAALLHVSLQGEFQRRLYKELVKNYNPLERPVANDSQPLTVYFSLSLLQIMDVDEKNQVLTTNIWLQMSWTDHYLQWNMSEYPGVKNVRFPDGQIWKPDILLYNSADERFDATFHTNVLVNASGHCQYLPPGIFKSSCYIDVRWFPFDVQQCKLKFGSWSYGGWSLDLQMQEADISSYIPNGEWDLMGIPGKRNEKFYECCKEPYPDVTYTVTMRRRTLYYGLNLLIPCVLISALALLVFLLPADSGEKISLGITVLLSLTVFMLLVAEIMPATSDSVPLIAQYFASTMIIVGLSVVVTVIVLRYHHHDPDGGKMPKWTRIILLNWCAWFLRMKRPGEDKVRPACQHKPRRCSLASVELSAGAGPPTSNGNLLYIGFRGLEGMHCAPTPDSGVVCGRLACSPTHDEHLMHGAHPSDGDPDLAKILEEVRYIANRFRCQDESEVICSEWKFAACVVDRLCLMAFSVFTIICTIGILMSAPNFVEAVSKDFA
Method in brief: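 Whole rat brain membranes, [3H]MLA binding at 2.5 nM radioligand; nonspecific binding defined with 10 μM nicotine. Analogue tested at a 100 nM probe concentration. Inhibition expressed as percent of radioligand binding without analogue. At least three independent experiments, each in duplicate.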

[3] = target: Neuronal acetylcholine receptor; alpha4/beta2 (Rattus norvegicus) (UniProt P09483+P12390); experiment: Displacement of [3H]nicotine from alpha4beta2 nAChR in rat brain membrane at 100 nM; assay type: cell membranes
Method in brief: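 Whole rat brain membranes, [3H]nicotine binding at 3 nM radioligand; nonspecific binding defined with 10 μM […]. Analogue tested at a 100 nM probe concentration. Inhibition expressed as percent of radioligand binding without analogue. At least three independent experiments, each in duplicate.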

[4] = Inhibition of nAChR-mediated nicotine-evoked [3H]DA release in superfused rat striatal slices
Method in brief: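 Superfused rat striatal slices, [3H]DA overflow evoked by 10 μM S(-)-nicotine after 36 min analogue pre-exposure, superfusion continued 36 min. Full concentration range 1 nM to 10 μM. IC50 from iterative nonlinear least-squares curve fitting; 4–5 independent experiments, each in duplicate.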

[5] = target: Neuronal acetylcholine receptor subunit alpha-7 (Rattus norvegicus, UniProt Q05941); experiment: Displacement of [3H]methyllycaconitine from alpha7 nAChR in rat brain membrane; assay type: cell membranes
Sequence of Neuronal acetylcholine receptor subunit alpha-7 (Q05941 whole entry): as above

| Compound | inhibition [1] [%] | Activity [2] [%] | Activity [3] [%] | IC50 [4] [nM] | Ki [5] [nM] |
| --- | --- | --- | --- | --- | --- |
| c1ccc(-c2ccc[n+](CCCCCc3cc(CCCCC[n+]4cccc(-c5ccccc5)c4)c(CCCCC[n+]4cccc(-c5ccccc5)c4)cc3CCCCC[n+]3cccc(-c4ccccc4)c3)c2)cc1 | 19 | 33 | 6.6 |  |  |
| c1ccc(Cc2ccc[n+](CCCCCc3cc(CCCCC[n+]4cccc(Cc5ccccc5)c4)c(CCCCC[n+]4cccc(Cc5ccccc5)c4)cc3CCCCC[n+]3cccc(Cc4ccccc4)c3)c2)cc1 | 54 | 16 | 13 | 28 |  |
| Cc1cc[n+](CCCCCc2cc(CCCCC[n+]3ccc(C)cc3)c(CCCCC[n+]3ccc(C)cc3)cc2CCCCC[n+]2ccc(C)cc2)cc1 | 46 | 8 | 12 |  |  |
| C(#Cc1cc(C#CCCC[n+]2cccc(Cc3ccccc3)c2)c(C#CCCC[n+]2cccc(Cc3ccccc3)c2)cc1C#CCCC[n+]1cccc(Cc2ccccc2)c1)CCC[n+]1cccc(Cc2ccccc2)c1 | 17 | 53 | 2.9 |  |  |
| C(#Cc1cc(C#CCCC[n+]2cccc(-c3ccccc3)c2)c(C#CCCC[n+]2cccc(-c3ccccc3)c2)cc1C#CCCC[n+]1cccc(-c2ccccc2)c1)CCC[n+]1cccc(-c2ccccc2)c1 | 37 | 53 | 0.3 |  |  |
| OCCCc1ccc[n+](CCCCCc2cc(CCCCC[n+]3cccc(CCCO)c3)c(CCCCC[n+]3cccc(CCCO)c3)cc2CCCCC[n+]2cccc(CCCO)c2)c1 | 64 | 20 | 9.6 | 3.38 |  |
| Cc1cc(C)c[n+](CCCC#Cc2cc(C#CCCC[n+]3cc(C)cc(C)c3)c(C#CCCC[n+]3cc(C)cc(C)c3)cc2C#CCCC[n+]2cc(C)cc(C)c2)c1 | 12 | 3.9 | 0 |  |  |
| Cc1cc(C)c[n+](CCCCCc2cc(CCCCC[n+]3cc(C)cc(C)c3)c(CCCCC[n+]3cc(C)cc(C)c3)cc2CCCCC[n+]2cc(C)cc(C)c2)c1 | 45 | 15 | 3.7 |  |  |
| CN1CCC[C@H]1c1ccc[n+](CCCCCc2cc(CCCCC[n+]3cccc([C@@H]4CCCN4C)c3)c(CCCCC[n+]3cccc([C@@H]4CCCN4C)c3)cc2CCCCC[n+]2cccc([C@@H]3CCCN3C)c2)c1 | 43 | 26 | 7.4 |  |  |
| C(#Cc1cc(C#CCCC[n+]2ccc3c(c2)CCCC3)c(C#CCCC[n+]2ccc3c(c2)CCCC3)cc1C#CCCC[n+]1ccc2c(c1)CCCC2)CCC[n+]1ccc2c(c1)CCCC2 | 24 | 17 | 9.7 |  |  |
| Cc1cc[n+](CCCC#Cc2cc(C#CCCC[n+]3ccc(C)cc3)c(C#CCCC[n+]3ccc(C)cc3)cc2C#CCCC[n+]2ccc(C)cc2)cc1 | 35 | 3 | 24 |  |  |
| Cc1ccc[n+](CCCCCc2cc(CCCCC[n+]3cccc(C)c3)c(CCCCC[n+]3cccc(C)c3)cc2CCCCC[n+]2cccc(C)c2)c1 | 8 | 12 | 12 |  |  |
| Cc1ccc[n+](CCCC#Cc2cc(C#CCCC[n+]3cccc(C)c3)cc(C#CCCC[n+]3cccc(C)c3)c2)c1 | 40 | 0 | 10 | 0.2 |  |
| OCCCc1ccc[n+](CCCC#Cc2cc(C#CCCC[n+]3cccc(CCCO)c3)c(C#CCCC[n+]3cccc(CCCO)c3)cc2C#CCCC[n+]2cccc(CCCO)c2)c1 | 41 | 5.7 | 0 |  |  |
| c1ccc2c[n+](CCCCCc3cc(CCCCC[n+]4ccc5ccccc5c4)c(CCCCC[n+]4ccc5ccccc5c4)cc3CCCCC[n+]3ccc4ccccc4c3)ccc2c1 | 63 | 24 | 6.5 | 56 |  |
| C(#Cc1cc(C#CCCC[n+]2ccc3ccccc3c2)c(C#CCCC[n+]2ccc3ccccc3c2)cc1C#CCCC[n+]1ccc2ccccc2c1)CCC[n+]1ccc2ccccc2c1 | 39 | 4.9 | 0 |  |  |
| Cc1cc[n+](CCCCCc2cc(CCCCC[n+]3ccc(C)c(C)c3)c(CCCCC[n+]3ccc(C)c(C)c3)cc2CCCCC[n+]2ccc(C)c(C)c2)cc1C | 36 | 18 | 0.5 |  |  |
| Cc1cc[n+](CCCC#Cc2cc(C#CCCC[n+]3ccc(C)c(C)c3)c(C#CCCC[n+]3ccc(C)c(C)c3)cc2C#CCCC[n+]2ccc(C)c(C)c2)cc1C | 17 | 0.6 | 9.8 |  |  |
| Cc1ccc[n+](CCCC#Cc2cc(C#CCCC[n+]3cccc(C)c3)c(C#CCCC[n+]3cccc(C)c3)cc2C#CCCC[n+]2cccc(C)c2)c1 | 16 | 18 | 11 |  |  |
| CN1CCC[C@H]1c1ccc[n+](CCCC#Cc2cc(C#CCCC[n+]3cccc([C@@H]4CCCN4C)c3)c(C#CCCC[n+]3cccc([C@@H]4CCCN4C)c3)cc2C#CCCC[n+]2cccc([C@@H]3CCCN3C)c2)c1 | 31 | 15 | 38 |  |  |
| Cc1ccc[n+](CCCCCCCCCCCC[n+]2cccc(C)c2)c1 |  |  |  | 2 | > 100000 |
| c1c(CCCCC[n+]2ccc3c(c2)CCCC3)c(CCCCC[n+]2ccc3c(c2)CCCC3)cc(CCCCC[n+]2ccc3c(c2)CCCC3)c1CCCCC[n+]1ccc2c(c1)CCCC2 | 27 | 27 | 0.9 |  |  |
